What was measured:
[1] = tested on: Leishmania donovani; assay: Antileishmanial activity against promastigotes of Leishmania donovani HOM/IN/01/2001 after 72 hrs by flow cytometry; assay type: functional, organism-based; settings: HOM/IN/01/2001, 72 h
In short: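 GFP-transfected late log-phase promastigotes in M199 with 10% FCS and 500 µg/mL G418, seeded at about 10⁵ parasites/mL; compounds in DMSO (final <0.5% v/v) over a concentration range in duplicate; 72 h at 27 °C; growth read by green fluorescence flow cytometry; DMSO and pentamidine controls; IC50 versus control by non-linear regression of dose-response curves.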

[2] = Selectivity index, ratio of IC50 for human THP1 cells to IC50 for promastigotes of Leishmania donovani HOM/IN/01/2001; assay type: toxicity, cell-based, THP-1; settings: read-out: Selectivity Index
[3] = tested on: THP-1; assay: Cytotoxicity against human THP1 cells after 72 hrs by flow cytometry; assay type: cell-based; settings: THP-1, 72 h
In short: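 Late log-phase THP1 monocytes in phenol red-free RPMI 1640 with 10% FCS, 2% L-glutamine, 1% penicillin-streptomycin; compound range in duplicate, DMSO final <0.5% v/v; 72 h at 37 °C, 6% CO2; propidium iodide staining, live cells counted by flow cytometry; doxorubicin, pentamidine and solvent controls; IC50 by non-linear regression, mean of three independent experiments.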

SMILES | IC50 [1] [µM] | selectivity ratio [2] | IC50 [3] [µM]
CC1(Cc2ccccc2)CC(S(=O)(=O)c2ccc(/C(N)=N/O)cc2)=C(c2ccc(Nc3ccccc3/C(N)=N/O)cc2)O1 (centres undefined) | 8.8 | 5.5 | 48.1
CC1(Cc2ccccc2)CC(S(=O)(=O)c2ccc(/C(N)=N/O)cc2)=C(c2ccc(Nc3ccc(/C(N)=N/O)cc3)cc2)O1 (centres undefined) | 30.1 | 0.3 | 9.8
CC1(Cc2ccccc2)CC(S(=O)(=O)c2ccc(/C(N)=N/O)cc2)=C(c2ccc(/C(N)=N/O)cc2)O1 (centres undefined) | 99.5 | 1 | 99.5
N/C(=N\O)c1ccc(/C=C/c2ccc(C3=C(S(=O)(=O)c4ccc(/C(N)=N/O)cc4)CC(c4ccccc4)(c4ccccc4)O3)cc2)cc1 | > 50 | < 0.9 | 41.3
N/C(=N\O)c1ccc(S(=O)(=O)CC(=O)c2ccccc2)cc1 | > 125 | – | > 125
CC1(Cc2ccccc2)CC(S(=O)(=O)c2ccc(Nc3ccccc3/C(N)=N/O)cc2)=C(c2ccc(/C(N)=N/O)cc2)O1 (centres undefined) | 48.3 | 1 | 48.4
N/C(=N\O)c1ccc(Nc2ccc(S(=O)(=O)C3=C(c4ccc(/C(N)=N/O)cc4)OC(c4ccccc4)(c4ccccc4)C3)cc2)cc1 | 39.1 | > 1.3 | > 50
N/C(=N\O)c1ccc(S(=O)(=O)C2=C(c3ccc(Nc4cccc(/C(N)=N/O)c4)cc3)OC(c3ccccc3)(c3ccccc3)C2)cc1 | > 50 | < 1 | 48.1
N/C(=N\O)c1ccc(C(=O)CS(=O)(=O)c2ccccc2)cc1 | > 125 | – | > 125
N/C(=N\O)c1ccc(C2=C(S(=O)(=O)c3ccc(/C(N)=N/O)cc3)CC(c3ccccc3)(c3ccccc3)O2)cc1 | 74.3 | 1.6 | 119
N/C(=N\O)c1ccc(S(=O)(=O)C2=C(c3ccc(Nc4ccccc4/C(N)=N/O)cc3)OC(c3ccccc3)(c3ccccc3)C2)cc1 | 13.3 | 3.6 | 47.8
N=C(N)c1ccc(OCCCCCOc2ccc(C(=N)N)cc2)cc1 [PENTAMIDINE] | 11.2 | 2.8 | 31.2
CC1(Cc2ccccc2)CC(S(=O)(=O)c2ccc(/C=C/c3ccc(/C(N)=N/O)cc3)cc2)=C(c2ccc(/C(N)=N/O)cc2)O1 (centres undefined) | > 50 | – | > 50
CC1(Cc2ccccc2)CC(S(=O)(=O)c2ccccc2)=C(c2ccc(/C(N)=N/O)cc2)O1 (centres undefined) | 30.3 | 3.1 | 94.6
N/C(=N\O)c1ccc(C2=C(S(=O)(=O)c3ccc(Nc4ccccc4/C(N)=N/O)cc3)CC(c3ccccc3)(c3ccccc3)O2)cc1 | 39.1 | > 1.3 | > 50
COc1cccc2c1C(=O)c1c(O)c3c(c(O)c1C2=O)C[C@@](O)(C(=O)CO)C[C@@H]3O[C@H]1C[C@H](N)[C@H](O)[C@H](C)O1 [DOXORUBICIN] | – | – | 0.008
N/C(=N\O)c1ccc(Nc2ccc(C3=C(S(=O)(=O)c4ccc(/C(N)=N/O)cc4)CC(c4ccccc4)(c4ccccc4)O3)cc2)cc1 | > 50 | < 1 | 48.9
N/C(=N\O)c1ccc(C2=C(S(=O)(=O)c3ccc(Nc4cccc(/C(N)=N/O)c4)cc3)CC(c3ccccc3)(c3ccccc3)O2)cc1 | > 50 | – | > 50
CC1(Cc2ccccc2)CC(S(=O)(=O)c2ccc(Nc3ccc(/C(N)=N/O)cc3)cc2)=C(c2ccc(/C(N)=N/O)cc2)O1 (centres undefined) | > 50 | < 1 | 47.6
N/C(=N\O)c1ccc(S(=O)(=O)C2=C(c3ccccc3)OC(c3ccccc3)(c3ccccc3)C2)cc1 | 17.6 | 2.1 | 37.9
N/C(=N\O)c1ccc(C(=O)CS(=O)(=O)c2ccc(/C(N)=N/O)cc2)cc1 | > 125 | – | > 125
N/C(=N\O)c1ccc(/C=C/c2ccc(S(=O)(=O)C3=C(c4ccc(/C(N)=N/O)cc4)OC(c4ccccc4)(c4ccccc4)C3)cc2)cc1 | 50 | > 0.2 | > 10
CC1(Cc2ccccc2)CC(S(=O)(=O)c2ccc(/C(N)=N/O)cc2)=C(c2ccc(Nc3cccc(/C(N)=N/O)c3)cc2)O1 (centres undefined) | > 50 | < 0.9 | 44
CC1(Cc2ccccc2)CC(S(=O)(=O)c2ccc(/C(N)=N/O)cc2)=C(c2ccccc2)O1 (centres undefined) | 8.3 | 6.6 | 54.7
CC1(Cc2ccccc2)CC(S(=O)(=O)c2ccc(Nc3cccc(/C(N)=N/O)c3)cc2)=C(c2ccc(/C(N)=N/O)cc2)O1 (centres undefined) | > 50 | < 1 | 46.6
N/C(=N\O)c1ccc(C2=C(S(=O)(=O)c3ccccc3)CC(c3ccccc3)(c3ccccc3)O2)cc1 | 20.6 | 1.5 | 30.6
CC1(Cc2ccccc2)CC(S(=O)(=O)c2ccc(/C(N)=N/O)cc2)=C(c2ccc(/C=C/c3ccc(/C(N)=N/O)cc3)cc2)O1 (centres undefined) | 17.1 | 1.4 | 23.4
